Laboratory results reported in ChEMBL document CHEMBL3352281, “Canthin-6-one displays antiproliferative activity and causes accumulation of cancer cells in the G2/M phase” (J Nat Prod, 2014).
The source made the active and inactive calls. The calls are words filed in the database; no cut-off is given here.

Experiments:
[1] = system: HT-29; assay: Antiproliferative activity against human HT-29 cells assessed as inhibition of cell growth at 10 to 60 uM after 4 days; format: functional, cell-based; details: HT-29, 96 h
Procedure, shortened: (§1)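 Cell counting: 40 000 cells/well seeded and grown at 37 °C, 5% CO2 in medium with 10% FCS, 2 mM glutamine and penicillin-streptomycin (Ham's F12 for PC-3, RPMI for Jurkat, DMEM for the others). Compound added from a 50-fold stock in 10% DMSO; controls 0.2% DMSO. Quadruplicate wells trypsinized (Jurkat not) and counted in a Malassez chamber; mean ± SEM, n = 4.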

[2] = Toxicity against human NHDF assessed as cell viability at 80 uM incubated for 3 days by MTT assay; format: cell-based; details: NHDF cells, read-out: Activity
Procedure, shortened: (§2)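 Normal human dermal fibroblasts kept 3 days in DMEM with 10% FCS at increasing concentrations up to 160 μM, DMSO-matched controls. MTT reduction read at 540 nm as percentage viability (mean ± SEM, n = 3), with microscopic morphology scoring.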

[3] = system: HT-29; assay: Induction of apoptosis in human HT-29 cells assessed as induction of procaspase-3 cleavage at 40 uM after 48 hrs by Western blot method; format: functional
Procedure, shortened: (§3)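 Western blot: 40 000 cells/well exposed 2−4 days to 40 μM (HeLa 10 and 30 μM) or 0.2% DMSO. Lysed in Laemmli buffer, run on 12.5% SDS-PAGE, moved to nitrocellulose. Probed overnight at 4 °C with rabbit anti-caspase-3 (1/1000), then Alexa-488 secondary. β-Actin loading control; fluorescence read on a laser scanner.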

[4] = Antiproliferative activity against mouse NIH/3T3 cells assessed as induction of cell death at 40 to 60 uM after 4 days; format: functional, NIH3T3
Procedure, shortened: as §1, with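 “Cells seeded at” for “Cell counting:”, “per well” for “cells/well seeded”, “CO2” for “CO2 in medium”, “HT-29, HeLa, C6, NIH-3T3).” for “the others).”, “solution” for “stock”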

[5] = Antiproliferative activity against human PC3 cells assessed as inhibition of cell growth at 10 to 60 uM after 4 days; format: functional, cell-based; details: PC-3, 96 h; procedure, shortened: as §1
[6] = system: HeLa; assay: Induction of apoptosis in human HeLa cells assessed as induction of procaspase-3 cleavage at 10 uM after 48 hrs by Western blot method; format: functional; procedure, shortened: as §3
[7] = Toxicity against human NHDF assessed as cell viability up to 20 uM incubated for 3 days by MTT assay; format: cell-based; details: NHDF cells, read-out: Activity; procedure, shortened: as §2
[8] = system: Jurkat; assay: Antiproliferative activity against human Jurkat cells assessed as inhibition of cell growth at 10 to 60 uM after 4 days; format: functional, cell-based; details: 96 h; procedure, shortened: as §1
[9] = system: HeLa; assay: Antiproliferative activity against human HeLa cells assessed as inhibition of cell growth at 40 uM after 2 days; format: functional; details: 48 h, read-out: GI; procedure, shortened: as §1
[10] = system: PC-3; assay: Inhibition of DNA synthesis in human PC3 cells assessed as reduction in post-mitotic nuclei level at 40 uM pre-incubated for 30 hrs by immunofluorescence microscopy (reference value: 85%); format: functional; details: PC-3, read-out: INH
[11] = system: HeLa; assay: Induction of apoptosis in human HeLa cells assessed as induction of procaspase-3 cleavage at 30 uM after 48 hrs by Western blot method; format: functional; procedure, shortened: as §3
[12] = Toxicity against human NHDF assessed as cell viability at 40 uM incubated for 3 days by MTT assay; format: cell-based; details: NHDF cells, read-out: Activity; procedure, shortened: as §2
[13] = system: Jurkat; assay: Induction of apoptosis in human Jurkat cells assessed as induction of procaspase-3 cleavage at 40 uM after 48 hrs by Western blot method; format: functional, cell-based; procedure, shortened: as §3
[14] = system: C6; assay: Induction of apoptosis in rat C6 cells assessed as induction of procaspase-3 cleavage at 40 uM after 48 hrs by Western blot method; format: functional, cell-based; procedure, shortened: as §3
[15] = system: NIH3T3; assay: Antiproliferative activity against mouse NIH/3T3 cells assessed as inhibition of cell growth at 40 uM after 4 days; format: functional, cell-based; procedure, shortened: as §1
[16] = system: PC-3; assay: Antiproliferative activity against human PC3 cells assessed as inhibition of cell growth at 40 uM after 4 days; format: functional, cell-based; procedure, shortened: as §1
[17] = system: HeLa; assay: Antiproliferative activity against human HeLa cells assessed as inhibition of cell growth at 10 uM after 4 days; format: functional; details: 96 h, read-out: GI; procedure, shortened: as §1
[18] = system: NIH3T3; assay: Induction of apoptosis in mouse NIH/3T3 cells assessed as induction of procaspase-3 cleavage at 40 uM after 48 hrs by Western blot method; format: functional, cell-based; procedure, shortened: as §3
[19] = system: PC-3; assay: Reduction in mitotic spindles formation in human PC3 cells at 40 uM incubated for 48 hrs by tubulin immunofluorescence assay; format: functional; details: PC-3, 48 h
Procedure, shortened: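 Mitotic spindles: PC-3 in chamber slides (10 000/well), 2 days with 40 μM or 0.2% DMSO. Ethanol/glycine fixation, anti-β-tubulin 1/200 for 2 h at 37 °C, then Alexa 488 secondary. Mitotic cells scored by fluorescence microscopy in random fields; at least 6000−10 000 cells counted per group.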

[20] = system: HT-29; assay: Antiproliferative activity against human HT-29 cells assessed as inhibition of cell growth at 40 uM after 4 days; format: functional, cell-based; procedure, shortened: as §1
[21] = system: C6; assay: Antiproliferative activity against rat C6 cells assessed as inhibition of cell growth at 40 uM after 4 days; format: functional, cell-based; procedure, shortened: as §1
[22] = system: HT-29; assay: Antiproliferative activity against human HT-29 cells assessed as induction of cell death at 40 to 60 uM after 4 days; format: functional
Procedure, shortened: as §1, with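 “Cells seeded at” for “Cell counting:”, “per well” for “cells/well seeded”, “CO2” for “CO2 in medium”, “HT-29, HeLa, C6, NIH-3T3).” for “the others).”, “solution” for “stock”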

[23] = Toxicity against human NHDF assessed as reduction in cell viability incubated for 3 days by MTT assay; format: cell-based; details: NHDF cells; procedure, shortened: as §2
[24] = system: C6; assay: Antiproliferative activity against rat C6 cells assessed as induction of cell death at 40 to 60 uM after 4 days; format: functional
Procedure, shortened: as §1, with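 “Cells seeded at” for “Cell counting:”, “per well” for “cells/well seeded”, “CO2” for “CO2 in medium”, “HT-29, HeLa, C6, NIH-3T3).” for “the others).”, “solution” for “stock”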

[25] = system: PC-3; assay: Induction of apoptosis in human PC3 cells assessed as induction of procaspase-3 cleavage at 40 uM after 96 hrs by Western blot method; format: functional; procedure, shortened: as §3
[26] = system: Jurkat; assay: Antiproliferative activity against human Jurkat cells assessed as induction of cell death at 40 to 60 uM after 4 days; format: functional
Procedure, shortened: as §1, with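 “Cells seeded at” for “Cell counting:”, “per well” for “cells/well seeded”, “CO2” for “CO2 in medium”, “HT-29, HeLa, C6, NIH-3T3).” for “the others).”, “solution” for “stock”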

[27] = system: PC-3; assay: Induction of cell cycle arrest in human PC3 cells assessed as accumulation at S phase at 40 uM incubated for 48 hrs by propidium iodide staining based flow cytometry (reference value: 21.6 +/- 0.2%); format: functional
[28] = system: PC-3; assay: Inhibition of DNA synthesis in human PC3 cells assessed as reduction in BrdU incorporation at 40 uM pre-incubated for 30 hrs by Southern blotting method; format: functional
Procedure, shortened: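 PC-3, 10^6 cells per flask, held 30 h at 40 μM or 0.2% DMSO, then 18 h BrdU labeling. Genomic DNA isolated by proteinase K/phenol-chloroform; 400 ng run on agarose, blotted to nitrocellulose, acid-denatured, probed with anti-BrdU and Alexa 647 secondary. Scanned signal normalized to ethidium bromide DNA fluorescence.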

[29] = system: PC-3; assay: Induction of cell cycle arrest in human PC3 cells assessed as accumulation at G2/M phase at 40 uM incubated for 48 hrs by flow propidium iodide staining based flow cytometry (reference value: 20 +/- 0.6%); format: functional
[30] = system: HeLa; assay: Antiproliferative activity against human HeLa cells assessed as inhibition of cell growth at 10 to 60 uM after 4 days; format: functional, cell-based; details: 96 h; procedure, shortened: as §1
[31] = Toxicity against human NHDF assessed as cell viability at 160 uM incubated for 3 days by MTT assay; format: cell-based; details: NHDF cells, read-out: Activity; procedure, shortened: as §2
[32] = system: C6; assay: Antiproliferative activity against rat C6 cells assessed as inhibition of cell growth at 10 to 60 uM after 4 days; format: functional, cell-based; details: C6, 96 h; procedure, shortened: as §1
[33] = system: PC-3; assay: Induction of apoptosis in human PC3 cells assessed as induction of procaspase-3 cleavage at 40 uM after 48 hrs by Western blot method; format: functional; procedure, shortened: as §3
[34] = Antiproliferative activity against human PC3 cells assessed as induction of cell death at 40 to 60 uM after 4 days; format: functional, PC-3
Procedure, shortened: as §1, with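 “Cells seeded at” for “Cell counting:”, “per well” for “cells/well seeded”, “CO2” for “CO2 in medium”, “HT-29, HeLa, C6, NIH-3T3).” for “the others).”, “solution” for “stock”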

[35] = system: PC-3; assay: Induction of cell cycle arrest in human PC3 cells assessed as accumulation at G1 phase at 40 uM incubated for 48 hrs by propidium iodide staining based flow cytometry (reference value: 57.8 +/- 0.6%); format: functional
[36] = Antiproliferative activity against mouse NIH/3T3 cells assessed as inhibition of cell growth at 10 to 60 uM after 4 days; format: functional, cell-based; details: NIH3T3, 96 h; procedure, shortened: as §1
[37] = system: Jurkat; assay: Antiproliferative activity against human Jurkat cells assessed as inhibition of cell growth at 40 uM after 4 days; format: functional, cell-based; procedure, shortened: as §1

For O=c1ccc2nccc3c4ccccc4n1c23 [CANTHIN-6-ONE], the EC50 [1] was 15 µM, the viability at 72 h, 80 µM [2] was 64% and the “fold change (FC)” value [3] was 2. For the same molecule, the Activity [4] was “<=30%”, the EC50 [5] was 15 µM and the “fold change (FC)” value [6] was 1.5. For the same molecule, the viability at 72 h [7] was 80%, the EC50 [8] was 15 µM and the inhibition of growth at 40 µM [9] was greater than 90%. For the same molecule, the inhibition at 40 µM [10] was 60%, the “fold change (FC)” value [11] was 3.5 and the viability at 72 h, 40 µM [12] was 80%. For the same molecule, the Activity [13] was “inactive”, the Activity [14] was “inactive” and the “growth inhibition (GI)” value [15] was “Active”. The “growth inhibition (GI)” value [16] was “Active”, the inhibition of growth at 10 µM [17] was 100% and the Activity [18] was “inactive”. The inhibition at 40 µM [19] was 80%, the “growth inhibition (GI)” value [20] was “Active” and the “growth inhibition (GI)” value [21] was “Active”. For the same molecule, the Activity [22] was “<=30%”, the EC50 at 3 days [23] was 115 µM and the Activity [24] was “<=30%”. For the same molecule, the “fold change (FC)” value [25] was 7, the Activity [26] was “<=30%” and the Activity [27] was 13.3%. For the same molecule, the inhibition at 40 µM [28] was 80%, the Activity [29] was 47.8% and the EC50 [30] was 5 µM. For the same molecule, the viability at 72 h, 160 µM [31] was 33%, the EC50 [32] was 15 µM and the “fold change (FC)” value [33] was 2. The Activity [34] was “<=30%”, the Activity [35] was 38.1% and the EC50 [36] was 15 µM. For the same molecule, the “growth inhibition (GI)” value [37] was “Active”.
